Data reported in ChEMBL document CHEMBL2177069, “Novel peptidomimetic compounds containing redox active chalcogens and quinones as potential anticancer agents” (Eur J Med Chem, 2012).
The source made the active and inactive calls. The calls are words filed in the database; no cut-off is given here.

How the values were obtained:
Saccharomyces cerevisiae [1] = assay: Growth inhibition of UFD2-deficient Saccharomyces cerevisiae YDL190C mutant at 20 ug/disc after 24 to 48 hrs by agar diffusion assay; format: functional; conditions: read-out: DIZ
Outline: (§1)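 S. cerevisiae deletion mutants or wild type grown on YPD, seeded into liquid agar medium at an optical density of 0.1. 6 mm paper discs soaked with methanolic compound solution were placed on the plates and incubated at 30 °C. Growth was checked after 1 and 2 days, and the inhibition zone diameter was recorded in mm.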

Saccharomyces cerevisiae [2] = assay: Growth inhibition of COX17-deficient Saccharomyces cerevisiae YLL009C mutant at 20 ug/disc after 24 to 48 hrs by agar diffusion assay; format: functional; conditions: read-out: DIZ; outline: as §1
Saccharomyces cerevisiae [3] = assay: Growth inhibition of GSH2-deficient Saccharomyces cerevisiae YOL049W mutant at 20 ug/disc after 24 to 48 hrs by agar diffusion assay; format: functional; conditions: read-out: DIZ; outline: as §1
Saccharomyces cerevisiae [4] = assay: Growth inhibition of RCK1-deficient Saccharomyces cerevisiae YGL158W mutant at 20 ug/disc after 24 to 48 hrs by agar diffusion assay; format: functional; conditions: read-out: DIZ; outline: as §1
Saccharomyces cerevisiae [5] = assay: Growth inhibition of GTT2-deficient Saccharomyces cerevisiae YLL060C mutant at 20 ug/disc after 24 to 48 hrs by agar diffusion assay; format: functional; conditions: read-out: DIZ; outline: as §1
Saccharomyces cerevisiae [6] = assay: Growth inhibition of POS5-deficient Saccharomyces cerevisiae YPL188W mutant at 20 ug/disc after 24 to 48 hrs by agar diffusion assay; format: functional; conditions: read-out: DIZ; outline: as §1
Saccharomyces cerevisiae [7] = assay: Growth inhibition of WSC4-deficient Saccharomyces cerevisiae YHL028W mutant at 20 ug/disc 24 to 48 hrs by agar diffusion assay; format: functional; conditions: read-out: DIZ; outline: as §1
Saccharomyces cerevisiae [8] = assay: Growth inhibition of PST2-deficient Saccharomyces cerevisiae YDR032C mutant at 20 ug/disc 24 to 48 hrs by agar diffusion assay; format: functional; conditions: read-out: DIZ; outline: as §1
Saccharomyces cerevisiae [9] = assay: Growth inhibition of SOD2-deficient Saccharomyces cerevisiae YHR008C mutant at 20 ug/disc 24 to 48 hrs by agar diffusion assay; format: functional; conditions: read-out: DIZ; outline: as §1
Saccharomyces cerevisiae [10] = assay: Growth inhibition of SOD1-deficient Saccharomyces cerevisiae YJR104C mutant at 20 ug/disc after 24 to 48 hrs by agar diffusion assay; format: functional; conditions: read-out: DIZ; outline: as §1
Saccharomyces cerevisiae [11] = assay: Growth inhibition of wild type Saccharomyces cerevisiae BY4741 at 20 ug/disc after 24 to 48 hrs by agar diffusion assay; format: functional; conditions: read-out: DIZ; outline: as §1
A-431 [12] = assay: Induction of apoptosis in human A431 cells after 12 hrs by FITC-annexin V/PI staining-based flow cytometric analysis; format: functional, cell-based
A-431 [13] = assay: Induction of apoptosis in human A431 cells assessed as late apoptotic cells at 13 uM after 12 hrs by FITC-annexin V/PI staining-based flow cytometric analysis (reference value: 7.4%); format: functional
A-431 [14] = assay: Induction of apoptosis in human A431 cells assessed as early apoptotic cells at 13 uM after 12 hrs by FITC-annexin V/PI staining-based flow cytometric analysis (reference value: 0.6%); format: functional
A-431 [15] = assay: Induction of apoptosis in human A431 cells assessed as late apoptotic cells at 11 uM after 12 hrs by FITC-annexin V/PI staining-based flow cytometric analysis (reference value: 7.4%); format: functional
A-431 [16] = assay: Induction of apoptosis in human A431 cells assessed as early apoptotic cells at 11 uM after 12 hrs by FITC-annexin V/PI staining-based flow cytometric analysis (reference value: 0.6%); format: functional
A-431 [17] = assay: Induction of apoptosis in human A431 cells assessed as late apoptotic cells at 8 uM after 12 hrs by FITC-annexin V/PI staining-based flow cytometric analysis (reference value: 7.4%); format: functional
A-431 [18] = assay: Induction of apoptosis in human A431 cells assessed as early apoptotic cells at 8 uM after 12 hrs by FITC-annexin V/PI staining-based flow cytometric analysis (reference value: 0.6%); format: functional
A-431 [19] = assay: Induction of apoptosis in human A431 cells assessed as caspase3/7 activation at 2.8 uM after 24 hrs by caspase-Glo assay; format: functional, cell-based
Outline: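 A-431 cells (20,000/well, 384-well) were incubated with compound for 1, 2, 4, 6, 12 and 24 h in the dark at 37 °C, 5% CO2. Caspase-Glo 3/7 reagent was added for 30 min at room temperature in the dark. Luminescence was then read on a plate luminometer.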

MCF7 [20] = assay: Induction of Cell cycle arrest in human MCF7 cells assessed as G2/M phase cells at IC50 concentration after 24 hrs by PI-staining based flow cytometric analysis (reference value: 13%); format: functional
Outline: (§2)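 MCF-7 cells (10^6) were treated for 24 h, with methanol as the vehicle control. Cells were fixed in cold 70% methanol at 4 °C for one day, washed with PBS, and permeabilized with 0.1% saponin in PBS. They were stained with propidium iodide plus RNase for 30 min. DNA content was read by flow cytometry, giving percentages of cells per cell-cycle phase.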

MCF7 [21] = assay: Induction of Cell cycle arrest in human MCF7 cells assessed as S phase cells at IC50 concentration after 24 hrs by PI-staining based flow cytometric analysis (reference value: 19%); format: functional; outline: as §2
MCF7 [22] = assay: Induction of Cell cycle arrest in human MCF7 cells assessed as G0/1 phase cells at IC50 concentration after 24 hrs by PI-staining based flow cytometric analysis (reference value: 68%); format: functional; outline: as §2
MCF7 [23] = assay: Induction of oxidative stress in human MCF7 cells assessed as decrease in GSH level at 5 uM after 1 hr by DTNB assay relative to control; format: functional; set-up: scale not given: the % may be the effect or the level left
Outline: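 MCF-7 cells (10^6) were treated for 1 h at 37 °C, trypsinized, and washed twice with cold PBS. GSH was extracted with chilled 5% metaphosphoric acid at 4 °C for 2 h, then the lysate was centrifuged. Supernatant was mixed with 0.2 M sodium phosphate pH 8.0 and 0.04 mM DTNB for 10 min at room temperature. Absorbance was read at 412 nm against a reagent blank, and GSH was quantified from a standard curve.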

[24] = Cytotoxicity against human PHF cells after 24 hrs by MTT assay; format: cell-based
Outline: (§3)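 MTT assay. Cells were seeded at 50,000 cells/mL in medium with 10% fetal calf serum and grown for two days at 37 °C, 10% CO2. Serial dilutions of compound were then added for 24 h. MTT was added (final 0.5 mg/mL) for 2 h, and the formazan was pelleted, washed, dissolved in isopropanol with 0.4% HCl and read at 590 nm. IC50 is the concentration giving 50% of untreated-control absorbance, taken from dose-response curves; mean of two parallel experiments.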

HUVEC = assay: Cytotoxicity against human HUVEC cells after 24 hrs by MTT assay; format: cell-based; outline: as §3
A-431 [25] = assay: Cytotoxicity against human A431 cells after 24 hrs by MTT assay; format: functional, cell-based; conditions: A-431, 24 h; outline: as §3
A498 = assay: Cytotoxicity against human A498 cells after 24 hrs by MTT assay; format: functional, cell-based; conditions: A498, 24 h; outline: as §3
MCF7 [26] = assay: Cytotoxicity against human MCF7 cells after 24 hrs by MTT assay; format: functional, cell-based; conditions: MCF7, 24 h; outline: as §3

For `CC1=C([Se]CC(OC(=O)CC[Se]c2ccccc2)C(=O)NCCCCCC(=O)OCc2ccccc2)C(=O)c2ccccc2C1=O` (stereo not drawn), the zone of inhibition at 20 µg/disc (Saccharomyces cerevisiae [1]) was 15 mm, the zone of inhibition at 20 µg/disc (Saccharomyces cerevisiae [2]) was 15 mm and the zone of inhibition at 20 µg/disc (Saccharomyces cerevisiae [3]) was 15 mm. The zone of inhibition at 20 µg/disc (Saccharomyces cerevisiae [4]) was 15 mm, the zone of inhibition at 20 µg/disc (Saccharomyces cerevisiae [5]) was 25 mm and the zone of inhibition at 20 µg/disc (Saccharomyces cerevisiae [6]) was 17 mm. For the same molecule, the zone of inhibition at 20 µg/disc (Saccharomyces cerevisiae [7]) was 26 mm, the zone of inhibition at 20 µg/disc (Saccharomyces cerevisiae [8]) was 16 mm and the zone of inhibition at 20 µg/disc (Saccharomyces cerevisiae [9]) was 19 mm. For the same molecule, the zone of inhibition at 20 µg/disc (Saccharomyces cerevisiae [10]) was 14 mm, the zone of inhibition at 20 µg/disc (Saccharomyces cerevisiae [11]) was 0 mm and the Activity (A-431 [12]) was “Dose-dependent effect”. For the same molecule, the Activity (A-431 [13]) was 29.3%, the Activity (A-431 [14]) was 4.1% and the Activity (A-431 [15]) was 13.1%. The Activity (A-431 [16]) was 7.7%, the Activity (A-431 [17]) was 12.9% and the Activity (A-431 [18]) was 2.5%. For the same molecule, the Activity (A-431 [19]) was “Active”, the Activity (MCF7 [20]) was 6% and the Activity (MCF7 [21]) was 6.8%. It also gave an Activity (MCF7 [22]) of 87%, an Activity (MCF7 [23]) of 62% and an IC50 [24] of 6 µM. For the same molecule, the IC50 (HUVEC) was 3 µM, the IC50 (A-431 [25]) was 4 µM and the IC50 (A498) was 4 µM. It also gave an IC50 (MCF7 [26]) of 9 µM.
